# Measured values pooled from the literature.
# Protocols differ between the studies behind these lines.
# Target: Interleukin-1 receptor-associated kinase 4 (IRAK4, Homo sapiens, UniProt Q9NWZ3)
# Residues used in one study (Q9NWZ3 1-460): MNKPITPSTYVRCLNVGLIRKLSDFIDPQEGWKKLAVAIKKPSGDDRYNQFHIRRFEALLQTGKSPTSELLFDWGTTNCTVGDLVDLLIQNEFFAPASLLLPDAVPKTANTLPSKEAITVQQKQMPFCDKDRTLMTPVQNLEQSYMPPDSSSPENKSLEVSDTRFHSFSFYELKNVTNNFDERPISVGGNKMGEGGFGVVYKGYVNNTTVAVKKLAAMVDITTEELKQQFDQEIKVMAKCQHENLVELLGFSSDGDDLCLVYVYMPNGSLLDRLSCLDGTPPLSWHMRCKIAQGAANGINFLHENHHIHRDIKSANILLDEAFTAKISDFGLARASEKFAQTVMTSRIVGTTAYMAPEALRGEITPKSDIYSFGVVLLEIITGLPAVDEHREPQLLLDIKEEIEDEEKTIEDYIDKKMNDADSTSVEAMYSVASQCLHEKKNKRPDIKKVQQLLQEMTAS
SMILES,read-out,method,concentration,remaining binding [%]
COc1ncc2cc3ccccc3nc2c1C#N,cell-free assay,competition with immobilised ligand,5 µM,97
O=C(c1ccc(Nc2ncc(Cl)c(-c3ccc(Cl)s3)n2)cc1)N1CCC(N2CCCC2)CC1,binding,competition with immobilised ligand,1 µM,60
c1cnn2ncc(-c3ccnc(N4CCC45COC5)n3)c2c1,binding,,1 µM,79
CCS(=O)(=O)c1cc2cc(C[C@](O)(CC(C)(C)c3ccc(F)cc3C(N)=O)C(F)(F)F)[nH]c2cn1,cell-free assay,competition with immobilised ligand,1 µM,100
COc1cnc(Nc2cccc(S(N)(=O)=O)c2)nc1N1CCN(c2ccccc2)CC1,binding,competition with immobilised ligand,1 µM,65
O=C(O)[C@H]1[C@H](Cn2nnc3ccccc3c2=O)CC[C@@H]1C(=O)c1ccc(OCCC2CCOCC2)cc1,cell-free assay,competition with immobilised ligand,1 µM,76
C[C@H]1CCN(c2nccc(-c3cnn4ncccc34)n2)C1,binding,,1 µM,73
O=C(NCC1CCOCC1)c1n[nH]cc1NC(=O)c1c(F)cccc1F,binding,competition with immobilised ligand,1 µM,100
CN(c1nccc(-c2cnn3ncccc23)n1)C1CC1,binding,,1 µM,100
Cc1cnc(Nc2ccc(C(=O)N3CCC(N4CCCC4)CC3)cc2)nc1-c1cc2ccccc2s1,binding,competition with immobilised ligand,1 µM,45
CN(C)c1ncc(F)c(-c2cnn3ncccc23)n1,binding,,1 µM,69
O=C(Nc1ccc(Oc2ccc(F)cc2)cc1)N1CCc2ncccc2[C@H]1c1ccc(F)cc1,cell-free assay,competition with immobilised ligand,1 µM,96
COc1cnc(Nc2cccc(S(N)(=O)=O)c2)nc1N1CCN(c2ccccc2)C(=O)C1,binding,competition with immobilised ligand,1 µM,88
CN(C)c1nccc(-c2cnc3ncccn23)n1,binding,,1 µM,74
O=C1NC(c2ccccn2)Sc2ccccc21 (centres unmarked),cell-free assay,competition with immobilised ligand,1 µM,100
FC(F)(F)Oc1cccc(-c2cnc3ccc(-c4ccncc4)nn23)c1,cell-free assay,competition with immobilised ligand,5 µM,1.6
Cn1cc(Cl)c2c(Oc3c(F)cc(Nc4cc(Cl)nc(N)n4)cc3F)ccnc21,cell-free assay,competition with immobilised ligand,0.1 µM,90
O=C(c1ccc(Nc2ncc(Cl)c(-c3cc4ccccc4s3)n2)cc1)N1CCC(N2CCCC2)CC1,binding,competition with immobilised ligand,1 µM,57
CNCc1ccccc1-c1csc([C@H](C)Nc2nc(C)nc3cc(OC)c(OC)cc23)c1,cell-free assay,competition with immobilised ligand,1 µM,89
COc1ccnn2ncc(-c3ccnc(N(C)C)n3)c12,binding,,1 µM,80
